# Measurements: article PMC4956519 (Journal of chromatography. B, Analytical technologies in …, 2016)
# Where a SMILES comes first, the peptide text is derived from it.
# Type: in vivo, mice
# Method in brief: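 Adult male C57BL/6J mice (20–25 g), single i.v. injection 10 mg/kg in 10% Solutol in saline; 5 mice per time point killed at 2, 5, 15, 30, 60 min, cardiac blood centrifuged for plasma. Plasma precipitated with ice-cold acetonitrile containing internal standard, supernatant diluted with water; C8 reversed-phase LC-MS/MS, positive-ion MRM m/z 578.1→217.1/245.0; calibration 0.5–500 ng/mL; non-compartmental analysis.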
# [1] = male, C57BL/6J, mouse, plasma, iv, 10 mg/kg
structure (smiles),measurement,setting,value
"O=C1N[C@H](Cc2c[nH]c3ccccc23)C(=O)N[C@@H](Cc2ccccc2)C(=O)N2CCC[C@@H]2C(=O)N[C@H]1Cc1ccccc1 [[D-Trp]CJ-15,208, cyclo[Phe-D-Pro-Phe-D-Trp]] (HELM PEPTIDE1{F.[dP].F.[dW]}$PEPTIDE1,PEPTIDE1,1:R1-4:R2$$$V2.0)",Time to almost complete elimination from plasma,"10 mg/kg i.v. to mice, LC-MS/MS",≤ 1 h
same,AUC0-t,"male C57BL/6J mice, 10 mg/kg i.v., plasma, LC-MS/MS, non-compartmental analysis, 5 mice per time point",19124.7 ng·min/mL
same,AUC(0-inf),[1],337 ng·h/mL
same,C0,[1],1130 ng/mL
same,Cmax,[1],1020 ng/mL
same,Vd,[1],10.1 L/kg
same,clearance,[1],494 mL/min/kg
same,half-life,[1],14.2 min
same,Decline of plasma concentration,"within 15 minutes after 10 mg/kg i.v. to mice, LC-MS/MS",over 50%
